Source: PubChem BioAssay (The Scripps Research Institute Molecular Screening Center)
Hits are enriched below; roughly 1.5% of the tested compounds scored in any of these assays.
Tb MetRS inh: Trypanosoma brucei MetRS inhibition | purified T. brucei MetRS, ATP depletion, Kinase-Glo luminescence | inhibition, % at 11.9 µM | hit rate 0.4% among 360,000 | AID 624268;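 active = inhibition above a per-plate cutoff of the control wells' mean inhibition plus 3 SD, cut at about 5.5% in these data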;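 note: 0% = DMSO wells median and 100% = median of wells with control inhibitor compound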
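Material: parasite MetRS enzyme / Replication: singlicate, one well per compound / Signal: luminescence of leftover ATP / Schedule: 2 h aminoacylation at 25 °C after 15 min preincubation / Medium: HEPES-MgCl2-KCl buffer plus DTT, spermine, BSA, pyrophosphatase / Doses: 11.9 µM single point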
proCasp7 act: counter-screen: procaspase-7 (human) activation; hit rate 0.093% among 330,000; recombinant procaspase-7, Ac-DEVD-pNA absorbance 405 nm; D23A/D198A/D206A triple mutant, cannot self-cleave; scale: DMSO 0, 5 µM enzyme 100; activation, % at 8.5 µM; AID 463210;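 active = percent activation above the screen-wide mean plus 3 SD, cut at about 25% in these data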
Target sequence (P55210 whole entry D23A/D198A/D206A): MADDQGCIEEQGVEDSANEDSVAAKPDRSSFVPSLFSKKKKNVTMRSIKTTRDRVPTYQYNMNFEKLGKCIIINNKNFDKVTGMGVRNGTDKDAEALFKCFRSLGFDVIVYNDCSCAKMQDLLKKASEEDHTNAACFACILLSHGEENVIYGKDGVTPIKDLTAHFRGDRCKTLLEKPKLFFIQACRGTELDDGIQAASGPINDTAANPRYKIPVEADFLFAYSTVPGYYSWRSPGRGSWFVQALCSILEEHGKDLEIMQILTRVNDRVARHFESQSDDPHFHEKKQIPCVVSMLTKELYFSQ
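Assay system: Uncleavable procaspase-7 mutant enzyme / Input: 2 µM procaspase-7 mutant as dispensed / Dosing: single nominal 8.5 µM compound dose, 0.8% DMSO final / Timing: 1 h enzyme–compound preincubation and 2 h substrate reaction, both 25 °C / Detection: p-Nitroaniline absorbance at 405 nm, read at 0 and 120 min / Replication: singlicate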
MsrA inhibitor: bovine MsrA inhibition | purified bovine MsrA, absorbance read-out | inhibition, % at 15.5 µM | hit rate 0.75% among 360,000 | AID 651718;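 note: 0% = vehicle wells with enzyme and 100% = reference inhibitor wells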
proCasp3 act: procaspase-3 (human) activation; AID 463141; activation, % at 8.5 µM; hit rate 0.11% among 330,000; recombinant procaspase-3 D3A, Ac-DEVD-pNA absorbance 405 nm;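 active = activation above the mean of all tested compounds plus 3 SD, cut at about 21% in these data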;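 note: 0% = DMSO alone and 100% = DMSO wells spiked with extra 5 µM PC-3 D3A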
Target sequence (P42574 whole entry D9A/D28A/D175A): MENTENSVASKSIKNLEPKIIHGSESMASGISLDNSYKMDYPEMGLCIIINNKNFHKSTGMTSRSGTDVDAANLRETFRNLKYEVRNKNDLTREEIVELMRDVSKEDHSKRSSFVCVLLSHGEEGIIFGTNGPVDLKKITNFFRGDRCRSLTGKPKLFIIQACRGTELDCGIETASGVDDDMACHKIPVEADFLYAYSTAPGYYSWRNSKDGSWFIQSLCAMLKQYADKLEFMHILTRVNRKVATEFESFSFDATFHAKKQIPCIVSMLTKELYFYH
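Assay system – Procaspase-3 D3A mutant · Benchmarks – DMSO low control, extra-enzyme high control · Technique – 405 nm absorbance of p-nitroaniline, reads at 0 and 120 min · Doses – 8.5 µM nominal · Measure – % activation between DMSO and enzyme-spiked controls · Also added – Ac-DEVD-pNA chromogenic peptide substrate · Schedule – 1 h compound preincubation, 2 h substrate hydrolysis at 25 °C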
MsrA act: activates bovine MsrA enzyme. activation, % at 10.6 µM. purified bovine MsrA, absorbance read-out. hit rate 0.3% among 360,000; in the data active = activation above about 7.5%;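 note: 0% = vehicle and 100% = reference activator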
MsrA conf: bovine MsrA inhibition, confirmed; shares compounds with MsrA inhibitor; purified bovine MsrA, absorbance read-out; inhibition, % at 15.5 µM; hit rate 41% among 2,300; AID 651822;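 note: coupled to thioredoxin reductase with NADPH and selenocystamine and DMSO as substrate; 0% = vehicle only and 100% = full effect of reference inhibitor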
* = called active by the depositor; x = no result shown. Cut-off read from the data, not from the text of the source, unless noted: active = inhibition above about 4.5%; inactive = the rest.

SMILES | Tb MetRS inh | proCasp7 act | MsrA inhibitor | proCasp3 act | MsrA act | MsrA conf
COc1ccccc1/C=C\C=N\NC(=O)CCn1nnc2ccccc21 | -1 | 0 | 5.0* | 1 | -11 | 4
O=Nc1ccc(Cl)cn1 | x | x | 0 | x | x | x
C=CCN=C1NC(c2cccc(Cl)c2)C(C(=O)OC)=C(C)N1C (centres undefined) | x | x | 1 | x | x | x
CC(/C=C/C=C/c1ccccc1)=N\NC(=O)c1cccnc1 | -1 | 1 | 7.6* | -7 | -7 | 4.5*
COc1ccccc1CNC(=O)c1ccc(NS(=O)(=O)c2cccs2)cc1 | 0 | 4 | 0 | 4 | -2 | x
COC(=O)N1[C@H](C)C=C[C@]1(Cc1ccccc1)C(=O)NCCCNc1ncc(C(F)(F)F)cc1Cl | 0 | -10 | 37* | -1 | -1 | 37*
COc1cc(OC)c(OC)cc1/C=N/NC(=S)NCCN1CCOCC1 | -1 | -2 | 5.1* | -2 | -3 | 4
CCOc1ccc(N(C)S(=O)(=O)c2cc(-c3cc(C)no3)ccc2C)cc1 | 0 | 4 | 12* | 6 | -3 | 11*
Cc1cc(C)cc(NC(=O)CSc2nc3ccccc3nc2N2CCCCC2)c1 | 0 | 4 | 0 | -2 | 1 | x
CC1CN(C)CCC1OC(=O)c1ccccc1 (centres undefined) | -1 | x | 0 | x | -4 | x
Cc1ccc(S(=O)(=O)/N=C2\C=C(Nc3cccc(C(=O)O)c3)C(=O)c3ccccc32)cc1 | 2 | -4 | 42* | -9 | -1 | 20*
Cc1cc(O)c2c(-c3ccccc3)cc(=O)oc2c1 | 0 | -15 | 8.5* | 2 | 4 | 2
Cc1cc2c(c(=O)o1)[C@@]1(C(=O)Nc3ccccc31)C1=C(CCCC1=O)O2 | x | x | 0 | x | x | x
C=CCn1c(=NC(=O)c2ccc(S(=O)(=O)N3CCc4ccccc4C3)cc2)sc2cc(S(N)(=O)=O)ccc21 | 0 | 0 | 3 | -1 | -7 | x
Cc1cc(C)c(S(=O)(=O)N2C[C@H]3CON(C)[C@H]3C[C@H]2c2ccc(-n3ccnc3)cc2)c(C)c1 | x | x | 0 | x | x | x
Cc1nnc(N/N=C/c2ccc(-c3ccccc3F)o2)n1N | 0 | -32 | 6.1* | -9 | 1 | 6.0*
COc1ccc(/C=C/C(=O)NC(=S)Nc2ccc(S(=O)(=O)Nc3cc(C)on3)cc2)cc1 | 0 | -1 | 5.0* | -3 | -6 | 5.7*
C[C@H](CO)N1C[C@H](C)[C@H](CN(C)C(=O)Nc2ccc(N3CCCCC3)cc2)OCc2cnnn2CCCC1=O | x | x | 0 | x | x | x
Cc1ccccc1-n1c(SCc2cccc(F)c2)nc2[nH]ncc2c1=O | 0 | -12 | 7.2* | 0 | -2 | 8.0*
O=C(Cn1cc([N+](=O)[O-])cn1)N1CCN(Cc2ccc3c(c2)OCO3)CC1 | 0 | -5 | 0 | 3 | -5 | x
O=C(N=Nc1c(O)[nH]c2ccc([N+](=O)[O-])cc12)c1ccccc1Cl | 0 | -2 | 1 | 4 | -3 | x
CN(c1nc2nonc2nc1NC1CC1)C1CCOC1 (centres undefined) | 1 | -4 | 5.0* | -4 | -3 | 2
COc1cc2c(cc1OC)C(C(=O)O)C(c1ccc3c(c1)OCO3)N(C)C2=O (centres undefined) | x | x | 0 | x | x | x
Cn1c(C(C#N)C(=O)c2ccco2)nc2ccccc21 (centres undefined) | -1 | 6 | 5.1* | -9 | -3 | 5.5*
COC(=O)[C@]12C[C@H](CC(=O)NCCCCc3ccccc3)C(=O)N(Cc3ccc4c(c3)OCO4)C1=C[C@H](COCc1ccccc1)O[C@@H]2C | x | x | 1 | x | x | x
SMILES | Tb MetRS inh | proCasp7 act | MsrA inhibitor | proCasp3 act | MsrA act | MsrA conf
COc1ccc(-c2oc3ccc(-c4ccc5c(c4)OCO5)cc3c2C#CC2(O)CCCCC2)cc1 | 1 | -14 | 5.2* | 1 | -4 | 3
Clc1cccc(-c2ccc(/C=N/n3cnnc3)o2)c1Cl | 0 | -2 | 3 | 3 | -1 | x
CC(NC(=O)COC(=O)C1=NN(c2ccccc2)C(=O)CC1)c1ccccc1 (centres undefined) | 0 | x | 0 | x | -8 | x
COc1cccc(/C=C/C(=O)c2cccc([N+](=O)[O-])c2)c1OC | -1 | -2 | 1 | 1 | -11 | x
Cc1ccc(/C=N/NC(=O)c2cccs2)s1 | -1 | 2 | 6.7* | 3 | -6 | 4.9*
Cc1cc(N/N=C/c2ccc(O)cc2)nc(NS(=O)(=O)c2ccccc2)n1 | 0 | 6 | 4.9* | 6 | -5 | 5.3*
CC(=O)OC1COC(n2ccc3cc([N+](=O)[O-])ccc32)C(OC(C)=O)C1OC(C)=O (centres undefined) | 1 | 7 | 6.0* | 5 | -4 | 3
O=C(O)COc1ccccc1/C=N/NC(=O)c1cc(-c2ccccc2)nc2ccccc12 | 0 | -4 | 4 | 4 | -6 | x
Cc1ccc(-c2nc(=S)c3c(n2CCN2CCOCC2)CC(C)(C)OC3)cc1 | -1 | 7 | 4 | 6 | -13 | x
COc1ccccc1C(=O)N1CCN(C(=O)[C@H]2O[C@@H](n3cnc(C(N)=O)n3)[C@H](O)[C@@H]2O)CC1 | x | x | 2 | x | x | x
COc1cccc(N=CC2=C(O)CC(C)(C)CC2=O)c1 | 0 | 4 | 6.2* | 8 | -2 | 4
COc1ccc(/C=C/C(=O)C2(O)CCCCC2)cc1 | -1 | 3 | 5.2* | 5 | -6 | 3
O=C(O)c1ccc(/C=C2\SC(=S)N(NC(=O)c3ccccc3[N+](=O)[O-])C2=O)cc1 | -1 | x | 4.8* | x | -8 | 4
CCOC(=O)[C@@H]1CSCCS(=O)(=O)N1C(=O)[C@H](Cc1ccccc1)NC(=O)OC(C)(C)C | x | x | -1 | x | x | x
Cc1cc(N/C=C/C(=O)c2ccc(Br)cc2)no1 | -1 | -3 | 0 | 5 | -5 | x
CC(C)[C@H](NC(=O)c1cccs1)C(=O)N1CCC[C@H]1C(=O)NCc1ccccc1 | x | x | 0 | x | x | x
CCC(=O)N/N=C/c1ccc(-c2ccc(Cl)cc2)o1 | -1 | -4 | 4.8* | -4 | -4 | 4
COc1cccc(/C=C2/NC(=O)N(CC(=O)Nc3ccc(C)cc3)C2=O)c1OCc1cccc(C(=O)O)c1 | 0 | -7 | 1 | 2 | -4 | x
Cc1cccc2c1-c1sc(C(=O)Nc3nccs3)cc1CO2 | 0 | -3 | 0 | -4 | 1 | x
Clc1ccc(CN2CCN(c3ncc(Cc4ccccc4)cn3)CC2)c(Cl)c1 | x | x | 1 | x | x | x
COc1cc2c(cc1OC)-c1cc(Nc3ccccc3Br)nc(=O)n1CC2 | -1 | -1 | 7.5* | 3 | -4 | 5
CSc1nc2sc3c(c2c2nnnn12)CCCC3 | 0 | 1 | 12* | 5 | -6 | 17*
CCOc1ccc(NC(=O)CN(C)C(=O)c2ccc(=O)[nH]c2)cc1OCC | 0 | x | 0 | x | -3 | x
